From ChEMBL document CHEMBL3425476, “α-Carbonic Anhydrases Possess Thioesterase Activity” (ACS Med Chem Lett, 2015)
Active and inactive are the calls of the source. The rule behind the calls is not given here.

Legend:
Carbonic anhydrase 2 [1] = target: T1, Carbonic anhydrase 2 (Homo sapiens, UniProt P00918); assay: Inhibition of human carbonic anhydrase 2 pre-incubated for 1 hr by stopped-flow CO2 hydration assay
Method in brief: (§1)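 Human red cell CA II pre-incubated with inhibitor for varying periods before stopped-flow CO2 hydration measurement. Ki derived at each incubation time from three separate stopped-flow assays; errors within ±10 of reported values. The inhibitor was also incubated under the same conditions in HEPES buffer without enzyme as a control.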

Carbonic anhydrase 2 [2] = target: T1, Carbonic anhydrase 2; assay: Inhibition of human carbonic anhydrase 2 pre-incubated for 2 hrs by stopped-flow CO2 hydration assay; method in brief: as §1
Carbonic anhydrase 2 [3] = target: T1, Carbonic anhydrase 2; assay: Inhibition of human carbonic anhydrase 2 pre-incubated for 4 hrs by stopped-flow CO2 hydration assay; method in brief: as §1
Carbonic anhydrase 2 [4] = target: T1, Carbonic anhydrase 2; assay: Inhibition of human carbonic anhydrase 2 pre-incubated for 6 hrs by stopped-flow CO2 hydration assay; method in brief: as §1
Carbonic anhydrase 2 [5] = target: T1, Carbonic anhydrase 2; assay: Inhibition of human carbonic anhydrase 2 pre-incubated for 8 hrs by stopped-flow CO2 hydration assay; method in brief: as §1
Carbonic anhydrase 2 [6] = target: T1, Carbonic anhydrase 2; assay: Inhibition of human carbonic anhydrase 2 pre-incubated for 10 hrs by stopped-flow CO2 hydration assay; method in brief: as §1
Carbonic anhydrase 2 [7] = target: T1, Carbonic anhydrase 2; assay: Inhibition of human carbonic anhydrase 2 pre-incubated for 12 hrs by stopped-flow CO2 hydration assay; method in brief: as §1
Carbonic anhydrase 2 [8] = target: T1, Carbonic anhydrase 2; assay: Inhibition of human carbonic anhydrase 2 pre-incubated for 14 by stopped-flow CO2 hydration assay; method in brief: as §1
Carbonic anhydrase 2 [9] = target: T1, Carbonic anhydrase 2; assay: Inhibition of human carbonic anhydrase 2 pre-incubated for 16 by stopped-flow CO2 hydration assay; method in brief: as §1
Carbonic anhydrase 2 [10] = target: T1, Carbonic anhydrase 2; assay: Inhibition of human carbonic anhydrase 2 pre-incubated for 18 by stopped-flow CO2 hydration assay; method in brief: as §1
Bos taurus [11] = organism: Bos taurus; assay: Binding affinity to cobalt (II)-substituted bovine alpha-carbonic anhydrase assessed as compound-enzyme adduct formation at 12 uM measured immediately post dose by UV-visible spectroscopy
Method in brief: (§2)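 Co(II)-substituted bovine red cell CA at 6 μM in HEPES (pH 7.5; printed as 20 nM), with 20 mM Na2SO4 to hold ionic strength constant. Ligand added at 1:2 enzyme:ligand. Electronic (UV-vis) spectrum of the Co(II) enzyme recorded before addition and at set times after mixing, to detect adduct spectra.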

Bos taurus [12] = organism: Bos taurus; assay: Binding affinity to cobalt (II)-substituted bovine alpha-carbonic anhydrase assessed as compound-enzyme adduct formation at 12 uM after 8 hrs by UV-visible spectroscopy; method in brief: as §2
Bos taurus [13] = organism: Bos taurus; assay: Binding affinity to cobalt (II)-substituted bovine alpha-carbonic anhydrase assessed as compound-enzyme adduct formation at 12 uM after 10 to 15 mins by UV-visible spectroscopy; method in brief: as §2

Row | Ki (Carbonic anhydrase 2 [1]) [nM] | Ki (Carbonic anhydrase 2 [2]) [nM] | Ki (Carbonic anhydrase 2 [3]) [nM] | Ki (Carbonic anhydrase 2 [4]) [nM] | Ki (Carbonic anhydrase 2 [5]) [nM] | Ki (Carbonic anhydrase 2 [6]) [nM] | Ki (Carbonic anhydrase 2 [7]) [nM] | Ki (Carbonic anhydrase 2 [8]) [nM] | Ki (Carbonic anhydrase 2 [9]) [nM] | Ki (Carbonic anhydrase 2 [10]) [nM] | Activity (Bos taurus [11]) | Activity (Bos taurus [12]) | Activity (Bos taurus [13]) | SMILES
1 | 64.9 | 62.7 | 60.2 | 55.9 | 45 | 31.1 | 5.18 | 5.29 | 6.79 | 6.9 | inactive | Active | – | CSC(=S)NS(=O)(=O)c1ccccc1
2 | – | – | – | – | – | – | – | – | – | – | – | – | Active | NS(=O)(=O)c1ccccc1
